{"data": "Measurements gathered from unrelated publications", "target": "cAMP-dependent protein kinase catalytic subunit alpha (PRKACA, Homo sapiens, UniProt P17612)", "note": "Compare with care: the assays were run in different laboratories."}
{"SMILES": "O=C(c1ccc(Nc2ncc(Cl)c(-c3ccc(Cl)s3)n2)cc1)N1CCC(N2CCCC2)CC1", "effect on": "binding", "method": "competition with immobilised ligand", "tested at": "1 µM", "remaining binding [%]": 97}
{"SMILES": "c1cnn2ncc(-c3ccnc(N4CCC45COC5)n3)c2c1", "effect on": "binding", "tested at": "1 µM", "remaining binding [%]": 100}
{"SMILES": "O=C(NCCCN1CCOCC1)c1ccc(Nc2ncc(Cl)c(-c3ccc(Cl)s3)n2)cc1", "effect on": "binding", "method": "competition with immobilised ligand", "tested at": "1 µM", "remaining binding [%]": 100}
{"SMILES": "CS(=O)(=O)N1CCCC(NC(=O)[C@H](CCC2CCCCC2)NC(=O)c2ccc(CNc3ncnc4c3nnn4-c3ccccc3)cc2)C1 (stereo partly drawn)", "effect on": "cell-free assay", "method": "competition with immobilised ligand", "tested at": "0.1 µM", "remaining binding [%]": 100}
{"SMILES": "c1cncc(-c2cccc(Nc3nccc(NC4CCCCC4)n3)c2)c1", "effect on": "binding", "method": "competition with immobilised ligand", "tested at": "10 µM", "remaining binding [%]": 50}
{"SMILES": "O=C(c1ccc(Nc2nccc(-c3cc4ccccc4s3)n2)cc1)N1CCC(N2CCCC2)CC1", "effect on": "binding", "method": "competition with immobilised ligand", "tested at": "1 µM", "remaining binding [%]": 100}
{"SMILES": "COc1ccc2c(c1)O[C@@H](c1ccc(OC)c(OC)c1)C[C@H]2NC(=O)C1(c2ccc3c(c2)OC(F)(F)O3)CC1", "effect on": "cell-free assay", "method": "competition with immobilised ligand", "tested at": "1 µM", "remaining binding [%]": 100}
{"SMILES": "CNC(=O)[C@@H]1CC[C@@H](n2c(-c3ccc4cnccc4c3)nc3ccc(C(=O)NCc4cccc(C(N)=O)c4)cc32)C1", "effect on": "binding", "method": "competition with immobilised ligand", "tested at": "1 µM", "remaining binding [%]": 100}
{"SMILES": "CN(CCCC(F)(F)F)c1nccc(-c2cnn3ncccc23)n1", "effect on": "binding", "tested at": "1 µM", "remaining binding [%]": 100}
{"SMILES": "C=CC(=O)N1CCC(C(=O)NCC(=O)N2CCN(c3nc(-c4cnc(N)nc4C(F)F)nc(N4CCOCC4)n3)CC2)CC1", "effect on": "binding", "method": "competition with immobilised ligand", "tested at": "1 µM", "remaining binding [%]": 100}
{"SMILES": "COCCOc1nc(-c2ccc(Cl)nc2)nc2c1CN(C(=O)c1ncn3ccccc13)CC2", "effect on": "cell-free assay", "method": "competition with immobilised ligand", "tested at": "0.1 µM", "remaining binding [%]": 82}
{"SMILES": "COc1cnc(Nc2cccc(S(N)(=O)=O)c2)nc1N1CCN(c2ccccc2)CC1", "effect on": "binding", "method": "competition with immobilised ligand", "tested at": "1 µM", "remaining binding [%]": 100}
{"SMILES": "c1ccc(N2CCN(Cc3nc4ccccc4[nH]3)CC2)nc1", "effect on": "cell-free assay", "method": "competition with immobilised ligand", "tested at": "1 µM", "remaining binding [%]": 91}
{"SMILES": "C[C@H]1CCN(c2nccc(-c3cnn4ncccc34)n2)C1", "effect on": "binding", "tested at": "1 µM", "remaining binding [%]": 100}
{"SMILES": "FC(F)(F)Oc1cccc(-c2cnc3ccc(-c4ccncc4)nn23)c1", "effect on": "cell-free assay", "method": "competition with immobilised ligand", "tested at": "5 µM", "remaining binding [%]": 91}
{"SMILES": "O=C(Nc1c[nH]nc1C(=O)NC1CCNCC1)c1cc(F)cc(F)c1", "effect on": "binding", "method": "competition with immobilised ligand", "tested at": "1 µM", "remaining binding [%]": 100}
{"SMILES": "CC(C)(C)c1ccc(-c2nc(CBr)nn2-c2cccc(O)c2)cc1", "effect on": "cell-free assay", "method": "competition with immobilised ligand", "tested at": "10 µM", "remaining binding [%]": 86}
{"SMILES": "Cc1c(C(=O)O)cc(-c2ccc(C3CCNCC3)cc2)c2ccc(-c3ccc(C(F)(F)F)cc3)cc12", "effect on": "cell-free assay", "method": "competition with immobilised ligand", "tested at": "1 µM", "remaining binding [%]": 100}
{"SMILES": "CN(C)c1nccc(-c2cnn3ncccc23)n1", "effect on": "binding", "tested at": "1 µM", "remaining binding [%]": 100}
{"SMILES": "Nc1cnc(N2CCc3cc(S(=O)(=O)Nc4c(F)cc(Cl)cc4F)cc(N4CCCC4=O)c32)nc1", "effect on": "cell-free assay", "method": "competition with immobilised ligand", "tested at": "1 µM", "remaining binding [%]": 100}
{"SMILES": "C[C@@H]1CN(c2ccc3ncc(-c4ccc5[nH]nc(C6CC6)c5c4)n3n2)C[C@H](C)O1", "effect on": "binding", "method": "competition with immobilised ligand", "tested at": "0.5 µM", "remaining binding [%]": 100}
